Our source for the MIC, Activity and IC50 values is ChEMBL document CHEMBL4330087, “Synthesis, antimicrobial activity, attenuation of aminoglycoside resistance in MRSA, and ribosomal A-site binding of pyrene-neomycin conjugates” (Eur J Med Chem, 2019).

The MIC is the smallest concentration in the dilution series that meets the test's criterion for growth inhibition. Broadly, the IC50 is the concentration that gives 50% inhibition.

Data set [1] relates to Staphylococcus aureus. Briefly: Antibacterial activity against methicillin-resistant Staphylococcus aureus A960649 after 15 to 20 hrs by CLSI protocol based microdilution assay. Type of data set: functional. The procedure, abridged: (§1)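 CLSI broth microdilution on exponential-phase bacteria at ~3×10^5 cells/mL in cation-adjusted Mueller-Hinton broth. Serial 2-fold dilutions gave final concentrations of 50 to 0.78 μM; compound stocks were 10× in 10% DMSO. Incubated at 37 °C for 15-20 h, growth read at A595. Percent inhibition averaged over triplicates; MIC in μM.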

A further data set has as its system Bacillus anthracis. Briefly: Antibacterial activity against NEO-sensitive Bacillus anthracis BA852 after 15 to 20 hrs by CLSI protocol based microdilution assay. In kind it is functional. The procedure, abridged: as §1
For orientation: In broth dilution the organism is exposed to a series of concentrations in liquid medium.

Data set [2] relates to Staphylococcus aureus. The data set can be described thus: Antibacterial activity against NEO-sensitive Staphylococcus aureus C1 after 15 to 20 hrs by CLSI protocol based microdilution assay. In kind it is functional. An outline of the steps: (§2)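 CLSI broth microdilution MIC in triplicate on exponential-phase cells, ~3×10^5 cells per mL in cation-adjusted Mueller-Hinton broth. Compound was added from 10× stocks in 10% DMSO as serial 2-fold dilutions, final 50 to 0.78 μM. Plates were incubated at 37 °C, humidified, 15-20 h. Growth was read as absorbance at 595 nm, and percent inhibition was averaged over triplicates.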

Data set [3] in a line: Toxicity in Caenorhabditis elegans infected with methicillin-resistant Staphylococcus aureus assessed as effect on nematode larvae viability by measuring decrease in formazan production at 6.25 to 50 uM after 24 hrs by MTT assay relative to control. For orientation: Tetrazolium assays rely on reduction of a dye to a coloured formazan, in cell work by metabolically active cells.

Data set [4] deals with Ribosomal RNA A-site. The data set can be described thus: Binding affinity to rRNA-A site in human MDA-MB-231 cells assessed as inhibition of protein translation. Type of data set: cell-based.
In data set [5] the test system is Staphylococcus aureus. Briefly: Antibacterial activity against methicillin-resistant Staphylococcus aureus SU-5 after 15 to 20 hrs by CLSI protocol based microdilution assay. In kind it is functional. The procedure, abridged: as §1
Data set [6] deals with Escherichia coli. The data set can be described thus: Antibacterial activity against multidrug-resistant Escherichia coli H4H after 15 to 20 hrs by CLSI protocol based microdilution assay. In kind it is functional. The procedure, abridged:
as §1

Data set [7] deals with Staphylococcus aureus. Briefly: Antibacterial activity against NEO-sensitive Staphylococcus aureus 6538 after 15 to 20 hrs by CLSI protocol based microdilution assay. Type of data set: functional. The procedure, abridged: as §2
Data set [8] is described as follows: Toxicity in Caenorhabditis elegans infected with methicillin-resistant Staphylococcus aureus assessed as effect on nematode larvae viability by measuring decrease in formazan production at 3.13 to 1.56 uM after 24 hrs by MTT assay.
The test system of data set [9] is Staphylococcus epidermidis. The data set can be described thus: Antibacterial activity against NEO-sensitive Staphylococcus epidermidis 12384 after 15 to 20 hrs by CLSI protocol based microdilution assay. Type of data set: functional. The procedure, abridged: as §1
The test system of data set [10] is Staphylococcus aureus. Briefly: Antibacterial activity against methicillin-resistant Staphylococcus aureus M0602 after 15 to 20 hrs by CLSI protocol based microdilution assay. In kind it is functional. The procedure, abridged:
as §1

The target in data set [11] is Ribosomal RNA A-site. Briefly: Displacement of F-NEO from human cytosolic rRNA-A site after 10 to 20 mins by fluorescence assay. Type of data set: nucleic-acid assay. The procedure, abridged: (§3)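 A 100 nM F-NEO:A-site RNA complex in 10 mM HEPES, 50 mM NaCl, 0.04 mM EDTA, pH 7.0 was titrated with 2-fold dilutions of ligand from 20 to 0.009 μM, or from 60 or 40 μM for weaker ligands. Incubated 10-20 min at room temperature, fluorescence read at ex 485/em 525 nm. IC50 from dose-response curve fit.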

Data set [12] has as its system Mycolicibacterium smegmatis. Briefly: Antibacterial activity against NEO-sensitive Mycobacterium smegmatis after 15 to 20 hrs by CLSI protocol based microdilution assay. In kind it is functional. The procedure, abridged:
as §1

The test system of data set [13] is Escherichia coli. Briefly: Antibacterial activity against NEO-sensitive Escherichia coli harboring TolC mutant after 15 to 20 hrs by CLSI protocol based microdilution assay. In kind it is functional. The procedure, abridged: as §1
Data set [14] concerns Staphylococcus aureus. Briefly: Antibacterial activity against NEO-sensitive Staphylococcus aureus harboring NorA mutant after 15 to 20 hrs by CLSI protocol based microdilution assay. Type of data set: functional. The procedure, abridged: as §1
For data set [15], the system named is Staphylococcus aureus. The data set can be described thus: Antibacterial activity against NEO-sensitive Staphylococcus aureus NRS77 after 15 to 20 hrs by CLSI protocol based microdilution assay. In kind it is functional. An outline of the steps: as §2
In data set [16] the test system is Staphylococcus aureus. The data set can be described thus: Antibacterial activity against methicillin-resistant Staphylococcus aureus 33591 after 15 to 20 hrs by CLSI protocol based microdilution assay. Type of data set: functional. The procedure, abridged: as §1
The subject of data set [17] is Staphylococcus aureus. Briefly: Antibacterial activity against NEO-sensitive Staphylococcus aureus 25923 after 15 to 20 hrs by CLSI protocol based microdilution assay. In kind it is functional. An outline of the steps:
as §1

A further data set deals with Streptococcus pyogenes. Briefly: Antibacterial activity against NEO-resistant Streptococcus pyogenes C203 after 15 to 20 hrs by CLSI protocol based microdilution assay. In kind it is functional. An outline of the steps:
as §1

Data set [18] deals with Escherichia coli. The data set can be described thus: Antibacterial activity against NEO-sensitive Escherichia coli ATCC 25922 after 15 to 20 hrs by CLSI protocol based microdilution assay. In kind it is functional. The procedure, abridged: as §1
Data set [19] has as its system Staphylococcus aureus. The data set can be described thus: Antibacterial activity against NEO-sensitive Staphylococcus aureus C2 after 15 to 20 hrs by CLSI protocol based microdilution assay. In kind it is functional. An outline of the steps: as §2
The subject of data set [20] is Ribosomal RNA A-site. Briefly: Displacement of F-NEO from Escherichia coli rRNA-A site after 10 to 20 mins by fluorescence assay. Type of data set: nucleic-acid assay. The procedure, abridged:
as §3

Converted amounts (≈) assume the structure as drawn. The source made the active and inactive calls.

For the molecule `NC[C@@H]1O[C@H](O[C@H]2[C@@H](O)[C@H](O[C@@H]3[C@@H](O)[C@H](N)C[C@H](N)[C@H]3O[C@H]3O[C@H](CN)[C@@H](O)[C@H](O)[C@H]3N)O[C@@H]2CO)[C@H](N)[C@@H](O)[C@@H]1O` [FRAMYCETIN], the MIC was 100 µM (≈ 61.5 µg/mL) in the data set with Staphylococcus aureus [1]; 1.56 µM (≈ 0.959 µg/mL) with Bacillus anthracis; 3.2 µM (≈ 1.97 µg/mL) in the data set on Staphylococcus aureus [2]; 200 to 400 µM (≈ 123 to 246 µg/mL) against Staphylococcus aureus [5]; 400 µM (≈ 246 µg/mL) against Escherichia coli [6]; 3.2 µM (≈ 1.97 µg/mL) in the data set on Staphylococcus aureus [7]. The minimum inhibitory concentration (MIC) was 1.56 µM (≈ 0.959 µg/mL) in data set [9]; above 400 µM in the data set with Staphylococcus aureus [10]; 0.78 µM (≈ 0.479 µg/mL) in [12]; 1.56 µM (≈ 0.959 µg/mL) in the data set on Escherichia coli [13]; 1.56 µM (≈ 0.959 µg/mL) with Staphylococcus aureus [14]; 1.6 µM (≈ 0.983 µg/mL) in the data set with Staphylococcus aureus [15]. The MIC in the data set with Staphylococcus aureus [16] worked out at 400 µM (≈ 246 µg/mL); in the data set with Staphylococcus aureus [17] it was 1.56 µM (≈ 0.959 µg/mL); with Escherichia coli [18], 3.13 µM (≈ 1.92 µg/mL); against Staphylococcus aureus [19], 6.3 µM (≈ 3.87 µg/mL). Moreover, the Activity was 50 to 75% in data set [3] and “Non-Toxic” in data set [8]. Besides, the IC50 is 0.139 µM in the data set on Ribosomal RNA A-site [4], 0.076 µM at Ribosomal RNA A-site [11] and 0.087 µM in the data set with Ribosomal RNA A-site [20]. The MIC entry in the data set on Streptococcus pyogenes is “inactive”.
